pIC50: −log10 of the molar value.
Key:
[1] = tested on: C13; assay: In vitro cytotoxicity against C13 tumor cell line; Not detected; type: functional, cell-based, Homo sapiens
Outline: (§1)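 Cisplatin-resistant C13* human ovarian adenocarcinoma cells, kept in RPMI 1640 with 10% heat-inactivated FCS and 2 mM L-glutamine, seeded and treated 24 h later with graded concentrations for 24 h. Viability by MTT (4 h, 37 °C; DMSO solubilization; 570 nm, reference 630 nm). IC50 with 95% confidence limits by Litchfield–Wilcoxon; three experiments in triplicate.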

[2] = Compound was tested for toxicity induced in human monocyte
Outline: (§2)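 Adherent human peripheral blood mononuclear cells (Ficoll-isolated, 2 h adhesion at 37 °C, nonadherent cells washed off) exposed 24 h to 25, 50, 100 μM test agent, triplicate wells per dose. Medium then replaced with C13* ovarian carcinoma cells (2 × 10³/well), cocultured 24 h, lysis read by MTT. IC50 with 95% confidence limits by Litchfield–Wilcoxon; three experiments in triplicate.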

[3] = Compound was tested for toxicity induced in murine macrophage; conditions: Mus musculus
Outline: (§3)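 Resident mouse peritoneal cells recovered by PBS–heparin (10 U/mL) lavage, adhered 2 h at 37 °C in RPMI 1640 + 5% FCS. Macrophages plated at 1 × 10⁴/well with graded drug concentrations for 24 h (triplicate wells). C13* cells (2 × 10³/well) then added, cocultured 24 h, MTT read-out. Specific cytotoxicity = [OD(macrophages+C13*) − OD(macrophages)]/OD(C13*). IC50 with 95% limits by Litchfield–Wilcoxon.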

[4] = organism: Homo sapiens; assay: Potency ratio as the ratio of IC50 of DMXXA against human monocytes to that of the IC50 against human monocytes.; type: ADME
[5] = organism: Mus musculus; assay: Potency ratio as the ratio of IC50 of DMXXA against murine macrophages to that of the IC50 against murine macrophages; type: ADME
[6] = Potency ratio against macrophages.; type: ADME
[7] = tested on: C13; assay: In vitro cytotoxicity against C13 tumor cell line; type: functional, cell-based; conditions: Homo sapiens; outline: as §1
[8] = Compound was tested for toxicity induced in human monocyte; b indicates Not detected; outline: as §2
[9] = Compound was tested for toxicity induced in murine macrophage; b indicates Not detected; conditions: mouse; outline: as §3

COC(=O)Cc1cccc2c(=O)c3ccc4c(c3oc12)C=CC(C)(C)O4
IC50 [1]: Not detected | pIC50 [2]: 4.27 | pIC50 [3]: 4.52 | Potency ratio [4]: 2.5 | Potency ratio [5]: 6.9 | Potency ratio [6]: 0.6

COC(=O)Cc1cccc2c(=O)c3ccc(OCC=C(C)C)c(C)c3oc12
pIC50 [7]: 3.15 | pIC50 [2]: 4.13 | pIC50 [3]: 3.65 | Potency ratio [4]: 1.8 | Potency ratio [5]: 1 | Potency ratio [6]: 3

COC(=O)Cc1cccc2c(=O)c3ccc4oc(C)cc4c3oc12
IC50 [1]: Not detected | IC50 [8]: Not detected | pIC50 [3]: 4.09 | Potency ratio [5]: 2.6

C=CCOc1ccc2c(=O)c3cccc(CC(=O)OC)c3oc2c1
pIC50 [7]: 3.29 | pIC50 [2]: 3.94 | pIC50 [3]: 4.21 | Potency ratio [4]: 0.8 | Potency ratio [5]: 3.4 | Potency ratio [6]: 0.5

C=C(C)COc1ccc2c(=O)c3cccc(CC(=O)O)c3oc2c1C
pIC50 [7]: 3.35 | pIC50 [2]: 4.06 | pIC50 [3]: 4.11 | Potency ratio [4]: 1.6 | Potency ratio [5]: 2.7 | Potency ratio [6]: 0.9

C=CCOc1ccc2c(=O)c3cccc(CC(=O)O)c3oc2c1
pIC50 [7]: 3.29 | IC50 [8]: Not detected | pIC50 [3]: 3.66 | Potency ratio [5]: 1

C#CCOc1ccc2c(=O)c3cccc(CC(=O)OC)c3oc2c1C
pIC50 [7]: 3.39 | IC50 [8]: Not detected | pIC50 [3]: 3.43 | Potency ratio [5]: 0.6

CC1(C)C=Cc2c(ccc3c(=O)c4cccc(CC(=O)O)c4oc23)O1
pIC50 [7]: 3.14 | pIC50 [2]: 3.59 | pIC50 [3]: 4.35 | Potency ratio [4]: 0.5 | Potency ratio [5]: 4.7 | Potency ratio [6]: 0.2

COC(=O)Cc1cccc2c(=O)c3ccc4c(c3oc12)CC(C)(C)O4
pIC50 [7]: 3.26 | pIC50 [2]: 4.13 | pIC50 [3]: 3.70 | Potency ratio [4]: 1.8 | Potency ratio [5]: 1 | Potency ratio [6]: 2.7

Cc1ccc2c(=O)c3cccc(CC(=O)O)c3oc2c1C [VADIMEZAN]
pIC50 [7]: 3.21 | pIC50 [2]: 3.87 | pIC50 [3]: 3.67

C=C(C)COc1ccc2c(=O)c3cccc(CC(=O)OC)c3oc2c1C
pIC50 [7]: 3.31 | pIC50 [2]: 4.07 | Potency ratio [9]: Not detected

CC(C)=CCOc1ccc2c(=O)c3cccc(CC(=O)O)c3oc2c1
pIC50 [7]: 3.20 | pIC50 [2]: 4.19 | pIC50 [3]: 3.58 | Potency ratio [4]: 2.1 | Potency ratio [5]: 0.8 | Potency ratio [6]: 4.1

CC1Cc2c(ccc3c(=O)c4cccc(CC(=O)O)c4oc23)O1 (stereo not drawn)
pIC50 [7]: 3.15 | pIC50 [2]: 3.75 | pIC50 [3]: 3.80 | Potency ratio [4]: 0.7 | Potency ratio [5]: 1.3 | Potency ratio [6]: 0.9

CC1(C)CCc2c(ccc3c(=O)c4cccc(CC(=O)O)c4oc23)O1
IC50 [1]: Not detected | pIC50 [2]: 3.97 | pIC50 [3]: 4.15 | Potency ratio [4]: 1.2 | Potency ratio [5]: 2.9 | Potency ratio [6]: 0.7

CC1(C)Cc2c(ccc3c(=O)c4cccc(CC(=O)O)c4oc23)O1
pIC50 [7]: 3.22 | pIC50 [2]: 3.76 | pIC50 [3]: 3.66 | Potency ratio [4]: 0.8 | Potency ratio [5]: 0.9 | Potency ratio [6]: 1.3

Cc1cc2c(ccc3c(=O)c4cccc(CC(=O)O)c4oc32)o1
IC50 [1]: Not detected | IC50 [8]: Not detected | pIC50 [3]: 4.38 | Potency ratio [5]: 5

COC(=O)Cc1cccc2c(=O)c3ccc4c(c3oc12)CC(C)O4 (stereo not drawn)
IC50 [1]: Not detected | pIC50 [2]: 4.17 | pIC50 [3]: 4.08 | Potency ratio [4]: 2 | Potency ratio [5]: 2.5 | Potency ratio [6]: 1.2

From ChEMBL document CHEMBL1135640, “Synthesis and antitumor activity of new derivatives of xanthen-9-one-4-acetic acid” (J Med Chem, 2002)
